Experimental data published in ChEMBL document CHEMBL4715734, “Discovery of the Potent and Selective M1 PAM-Agonist N-[(3R,4S)-3-Hydroxytetrahydro-2H-pyran-4-yl]-5-methyl-4-[4-(1,3-thiazol-4-yl)benzyl]pyridine-2-carboxamide (PF-06767832): Evaluation of Efficacy and Cholinergic Side Effects” (J Med Chem, 2016).
Where a chain is given by its changes, count along the chain named. Calls of active or inactive are those of the source. The calls are words filed in the database; no cut-off is given here.

Columns and labels:
[1] = target: T1, Muscarinic acetylcholine receptor M1 (Homo sapiens) (UniProt P11229); assay: Binding affinity to human muscarinic M1 receptor stably expressed in CHO cells assessed as increase in intracellular calcium level by measuring binding constant measured after 10 mins by Fluo-8AM dye based FLIPR TETRA method; format: cell-based; conditions: filed as positive allosteric modulator
T1 sequence (whole entry): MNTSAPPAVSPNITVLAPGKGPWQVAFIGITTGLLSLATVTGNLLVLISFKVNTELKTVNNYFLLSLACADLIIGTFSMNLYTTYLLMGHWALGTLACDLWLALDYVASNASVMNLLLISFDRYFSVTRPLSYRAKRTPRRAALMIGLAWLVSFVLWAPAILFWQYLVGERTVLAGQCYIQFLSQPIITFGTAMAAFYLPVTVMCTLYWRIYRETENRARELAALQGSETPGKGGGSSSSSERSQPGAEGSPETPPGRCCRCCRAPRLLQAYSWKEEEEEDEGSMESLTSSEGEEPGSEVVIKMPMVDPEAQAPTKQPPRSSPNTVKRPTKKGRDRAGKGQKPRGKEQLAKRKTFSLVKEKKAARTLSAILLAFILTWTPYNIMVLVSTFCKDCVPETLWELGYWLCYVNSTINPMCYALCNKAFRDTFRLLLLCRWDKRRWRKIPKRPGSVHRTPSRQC

[2] = Unbound plasma concentration in amphetamine-induced C57BL/6J mouse model of hyperlocomotion at 3.2 mg/kg, sc measured after 1 hr; format: ADME, organism-based; conditions: in vivo
Outline: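 Satellite PK animals from the mouse aLMA study, N=2/dose. Dosed subcutaneously with a solution in 5/15/80 DMSO/Solutol/water. Plasma and brain were sampled at T = 1 h.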

[3] = target: T2, Muscarinic acetylcholine receptor M2 (Homo sapiens, UniProt P08172); assay: Positive allosteric modulation of human recombinant muscarinic M2 receptor stably expressed in HEK cells assessed as increase in ACh-induced cAMP accumulation up to 10 uM measured after 10 mins by GloSensor cAMP Assay; format: cell-based
T2 sequence (P08172 whole entry): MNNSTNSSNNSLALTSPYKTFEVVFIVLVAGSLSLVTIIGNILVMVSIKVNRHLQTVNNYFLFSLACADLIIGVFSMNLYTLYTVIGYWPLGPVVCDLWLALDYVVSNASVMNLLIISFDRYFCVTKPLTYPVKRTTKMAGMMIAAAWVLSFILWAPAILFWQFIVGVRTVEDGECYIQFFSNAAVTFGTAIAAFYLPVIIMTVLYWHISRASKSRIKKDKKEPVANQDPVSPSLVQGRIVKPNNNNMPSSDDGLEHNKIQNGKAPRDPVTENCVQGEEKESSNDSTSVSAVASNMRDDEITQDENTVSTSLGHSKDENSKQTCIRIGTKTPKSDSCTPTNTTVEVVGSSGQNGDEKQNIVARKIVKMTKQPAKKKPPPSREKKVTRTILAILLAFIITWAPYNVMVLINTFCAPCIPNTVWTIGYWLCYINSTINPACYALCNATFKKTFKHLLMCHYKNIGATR

[4] = Fraction unbound in cynomolgus monkey plasma; format: ADME, cell-free, Macaca fascicularis
[5] = fCmax in rat at 10 mg/kg, po administered for 14 days; format: ADME, organism-based; conditions: in vivo, 336 h, time 14 day
Outline: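 2-week repeat oral dosing in rats, 0.5% methylcellulose formulation; N=4/sex/dose; doses 3, 10, 30 (males)/15 (females) mg/kg; unbound exposures reported per dose and sex.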

[6] = Toxicity in male Beagle dog assessed as decrease in RR interval at 3 mg/kg, po administered as single dose observed upto 9 hrs post last dose by telemetry; format: organism-based, Canis lupus familiaris; conditions: in vivo
Outline: (§1)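 Crossover telemetry study in dogs at three oral doses (0.3, 1 and 3 mg/kg), N=4. Endpoints were blood pressure, maximum systolic left ventricular pressure, LV +dP/dt max, activity, heart rate, and RR, QT and QTc intervals, followed up to 9 h post dose.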

[7] = target: T2, Muscarinic acetylcholine receptor M2; assay: Agonist activity at human recombinant muscarinic M2 receptor stably expressed in HEK cells assessed as increase in cAMP accumulation up to 10 uM measured after 10 mins by GloSensor cAMP Assay; format: cell-based
[8] = fAUC (0 to 24 hrs) in dog at 3 mg/kg, po using spray-dried dispersion formulation; format: ADME, organism-based, Canis lupus familiaris; conditions: in vivo
[9] = Oral bioavailability in dog at 0.5 mg/kg; format: ADME, organism-based, Canis lupus familiaris; conditions: in vivo
[10] = Toxicity in male rat assessed as increase in food intake at 30 mg/kg, po administered for 14 days; conditions: in vivo, 336 h
[11] = Toxicity in male Beagle dog assessed as effect on cardiac contractility at 3 mg/kg, po administered as single dose observed upto 9 hrs post last dose by telemetry; format: organism-based, Canis lupus familiaris; conditions: in vivo; outline: as §1
[12] = target: T3, Muscarinic acetylcholine receptor M1 (Rattus norvegicus) (UniProt P08482); assay: Positive allosteric modulation of muscarinic M1 receptor in Sprague-Dawley rat hippocampal slice assessed as increase in carbachol-induced CA1 spiked rates by electrophysiological analysis; conditions: filed as positive allosteric modulator
T3 sequence (whole entry): T1 sequence (whole entry) with A5V, T254S, P309S, R320K, A337G, I413V

[13] = Ratio of fAUC in dog brain to plasma; format: ADME, cell-free, Canis lupus familiaris; conditions: brain and plasma, read-out: Ratio AUC
[14] = Ratio of AUC in rat brain to fAUC in rat plasma; format: ADME, cell-free; conditions: in vivo
[15] = Partial agonist activity at muscarinic M2/M3 receptor in Hartley guinea pig ileum assessed as stimulation of contraction; format: tissue-based; conditions: Cavia porcellus
Outline: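 Agonist mode used a guinea pig ileum tissue bath with the compound applied alone. Concentration–response curves were run with or without the non-selective muscarinic antagonist atropine. Contraction was expressed relative to the maximal carbachol response.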

[16] = In vivo positive allosteric modulation of muscarinic M1 receptor in CD1 mouse assessed as increase in ACh-induced IP-1 levels in […] tissue at 1 mg/kg, sc measured after 2 hrs by HTRF assay relative to baseline; format: functional
Outline: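 Given sc as a solution in 5/15/80 DMSO/Solutol/water. Striatal IP1 was read 2 h after dosing and expressed as fold increase over baseline. Compound levels were measured in striatal tissue at 2 h (N=5/dose). Each animal's fold increase was plotted against its unbound brain concentration.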

Rattus norvegicus = assay: Reversal of scopolamine-induced memory impairment in Wistar rat model at 0.32 mg/kg, po administered 15 min before training followed by 30 mins later administration with scopolamine measured after 24 hrs by Morris water maze test

Kb [1]: 5 µM | Cp(f) [2]: 0.255 µM | Activity [3]: Not Active | Fu [4]: 3.2% | fCmax [5]: 562 nM | Activity [7]: Not Active | fAUC [8]: 5.242 µM·h | bioavailability [9]: 43% | Activity [12]: Dose-dependent effect | Kp uu [13]: 0.3 | Ratio AUC [14]: 0.36 | EC50 [15]: 0.351 µM
SMILES: Cc1cnc(C(=O)N[C@H]2CCOC[C@@H]2O)cc1Cc1ccc(-c2cscn2)cc1
Activity [6]: Toxic | Activity [10]: Non-Toxic | Activity [11]: Toxic | fold change (FC) [16]: 2 | Activity (Rattus norvegicus): Active
